Reference: ChEMBL document CHEMBL1177648, “Synthesis and anti breast cancer activity of biphenyl based chalcones” (Bioorg Med Chem, 2010)
Activity calls are given as the source filed them. The rule behind the calls is not given here.

How the values were obtained:
MCF7 = experiment: Cytotoxicity against human MCF7 cells after 24 hrs by MTT assay; format: functional, cell-based
Summary of the method: (§1)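 Cells seeded at 1 × 10⁴/well in DMEM with 10% FBS and held 24 h at 37 °C in CO₂. Compounds diluted in culture medium and incubated 24 h. Medium removed, MTT (5 mg/ml) added for 4 h, formazan dissolved in DMSO, absorbance read at 540 nm. Viability given as percent of untreated cells.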

MDA-MB-231 [1] = experiment: Cytotoxicity against human MDA-MB-231 cells after 24 hrs by MTT assay; format: functional, cell-based; summary of the method: as §1
HeLa = experiment: Cytotoxicity against human HeLa cells after 24 hrs by MTT assay; format: functional, cell-based; summary of the method: as §1
HEK293 = experiment: Cytotoxicity against HEK293 cells after 24 hrs by MTT assay; format: cell-based, Homo sapiens; summary of the method: as §1
MDA-MB-231 [2] = experiment: Induction of apoptosis in human MDA-MB-231 cells assessed as early apoptotic cells at 5 uM after 24 hrs annexin-V FITC and PI staining by flow cytometry; format: functional, cell-based
Summary of the method: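 MDA-MB231 cells (1 × 10⁶) grown overnight in six-well plates, then given 5 µM final compound or vehicle (0.001% DMSO) for 24 h. Floating and adherent cells harvested by trypsinization and washed with PBS. 1 × 10⁵ cells stained with Annexin V-FITC and propidium iodide and analysed by flow cytometry with 488 nm excitation; Annexin V-FITC read at 535 nm emission.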

MDA-MB-231 [3] = experiment: Cell cycle arest in human MDA-MB-231 cells assessed as increase in sub G1 phase at 5 uM after 24 hrs annexin-V FITC and PI staining by flow cytometry; format: functional, cell-based
MDA-MB-231 [4] = experiment: Cell cycle arrest in human MDA-MB-231 cells assessed as decrease in S phase at 5 uM after 24 hrs annexin-V FITC and PI staining by flow cytometry; format: functional, cell-based
MDA-MB-231 [5] = experiment: Cell cycle arrest in human MDA-MB-231 cells assessed as reduction in cyclin A1 mRNA expression at 5 uM after 24 hrs by RT-PCR; format: functional, cell-based
Summary of the method: (§2)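 MDA-MB231 cells (1 × 10⁶) grown overnight in six-well plates, treated at 5 µM. Total RNA isolated with Trizol, 1 µg digested with DNase I, then reverse transcribed. Relative mRNA levels of cyclin A1, bax, bcl-2, p21 and p53 measured by real-time PCR against untreated control.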

MDA-MB-231 [6] = experiment: Cell cycle arrest in human MDA-MB-231 cells assessed as reduction in bcl2 mRNA expression at 5 uM after 24 hrs by RT-PCR; format: functional, cell-based; summary of the method: as §2
MDA-MB-231 [7] = experiment: Cell cycle arrest in human MDA-MB-231 cells assessed as increase in p53 mRNA expression at 5 uM after 24 hrs by RT-PCR; format: functional, cell-based; summary of the method: as §2
MDA-MB-231 [8] = experiment: Cell cycle arest in human MDA-MB-231 cells assessed as increase in p21 mRNA expression at 5 uM after 24 hrs by RT-PCR; format: functional, cell-based; summary of the method: as §2
MDA-MB-231 [9] = experiment: Induction of apoptosis in human MDA-MB-231 cells assessed as reduction in membrane potential at 5 uM after 24 hrs by flow cytometry; format: functional, cell-based
Summary of the method: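 MDA-MB-231 cells treated 24 h at 5 µM, collected by trypsinization and washed with PBS. Cells loaded with JC-1 for 15 min at 37 °C, rinsed three times in phenol-red-free high-glucose DMEM and resuspended in prewarmed medium. Membrane potential taken as the red/green (590/530 nm) fluorescence ratio.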

MDA-MB-231 [10] = experiment: Induction of apoptosis in human MDA-MB-231 cells assessed as increase in caspase level at 5 uM after 24 hrs; format: functional, cell-based
Summary of the method: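 MDA-MB231 cells kept serum-deprived for 4 h, then treated 24 h at 5 µM. Cells incubated with caspase substrate DEVD-rhodamine-110 in a homogeneous caspase assay. Fluorescence of released rhodamine-110 measured at […].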

MDA-MB-231 [11] = experiment: Cell cycle arrest in human MDA-MB-231 cells assessed as increase in bax mRNA expression at 5 uM after 24 hrs by RT-PCR; format: functional, cell-based; summary of the method: as §2
[12] = Homo sapiens, MCF7, 24 h, read-out: IC50
[13] = Homo sapiens, MDA-MB-231, 24 h, read-out: IC50
[14] = Homo sapiens, HeLa, 24 h, read-out: IC50
[15] = Homo sapiens, HEK293, 24 h, read-out: IC50

Row | SMILES | IC50 (MCF7; [12]) | IC50 (MDA-MB-231 [1]; [13]) | IC50 (HeLa; [14]) | IC50 (HEK293; hek293) | IC50 (HEK293; [15]) | IC50 (HeLa; hela) | other results
1 | Cc1cc(O)c(C(=O)/C=C/c2ccc(F)cc2)c(-c2ccccc2)c1C(=O)/C=C/c1ccc(F)cc1 | 20 µM | 20 µM | 30 µM | Not Active |  |  | 
2 | Cc1cc(O)c(C(=O)/C=C/c2ccccc2)c(-c2ccc(Br)cc2)c1C(=O)/C=C/c1ccccc1 | 10 µM | 8 µM | 30 µM |  | 30 µM |  | 
3 | COc1ccc(/C=C/C(=O)c2c(C)cc(O)c(C(=O)/C=C/c3ccc(OC)c(OC)c3)c2-c2ccccc2)cc1OC |  |  |  | Not Active |  | Not Active | IC50 (MCF7; mcf7): Not Active; IC50 (MDA-MB-231 [1]; mda-mb-231): Not Active
4 | Cc1cc(O)c(C(=O)/C=C/c2ccccc2)c(-c2ccc(OCc3ccccc3)cc2)c1C(=O)/C=C/c1ccccc1 |  |  |  | Not Active |  | Not Active | IC50 (MCF7; mcf7): Not Active; IC50 (MDA-MB-231 [1]; mda-mb-231): Not Active
5 | Cc1cc(O)c(C(=O)/C=C/c2ccc(Cl)cc2)c(-c2ccc(Cl)cc2)c1C(=O)/C=C/c1ccc(Cl)cc1 | 28 µM | 30 µM |  | Not Active |  | Not Active | 
6 | Cc1cc(O)c(C(=O)/C=C/c2ccc(Br)cc2)c(-c2ccc(OCc3ccccc3)cc2)c1C(=O)/C=C/c1ccc(Br)cc1 | 30 µM | 30 µM |  |  | 20 µM | Not Active | 
7 | COc1ccc(/C=C/C(=O)c2c(C)cc(O)c(C(=O)/C=C/c3ccc(OC)cc3)c2-c2ccc(OCc3ccccc3)cc2)cc1 | 30 µM | 12 µM | 28 µM |  | 28 µM |  | 
8 | Cc1cc(O)c(C(=O)/C=C/c2ccccc2)c(-c2ccc(Cl)cc2)c1C(=O)/C=C/c1ccccc1 | 15 µM | 4.4 µM |  |  | 5 µM | Not Active | Activity (MDA-MB-231 [2]): Active; Activity (MDA-MB-231 [3]): Active; Activity (MDA-MB-231 [4]): Active; Activity (MDA-MB-231 [5]): Active; Activity (MDA-MB-231 [6]): Active; Activity (MDA-MB-231 [7]): Active; Activity (MDA-MB-231 [8]): Active; Activity (MDA-MB-231 [9]): Active; Activity (MDA-MB-231 [10]): Active
9 | Cc1cc(O)c(C(=O)/C=C/c2ccc(OCc3ccccc3)cc2)c(-c2ccccc2)c1C(=O)/C=C/c1ccc(OCc2ccccc2)cc1 | 10 µM | 10 µM | 20 µM |  | 30 µM |  | 
10 | Cc1cc(O)c(C(=O)/C=C/c2ccc(OCc3ccccc3)cc2)c(-c2ccc(OCc3ccccc3)cc2)c1C(=O)/C=C/c1ccc(OCc2ccccc2)cc1 | 26 µM | 20 µM |  |  | 30 µM | Not Active | 
11 | Cc1cc(O)c(C(=O)/C=C/c2ccc(Br)cc2)c(-c2ccc(Br)cc2)c1C(=O)/C=C/c1ccc(Br)cc1 | 15 µM | 18 µM | 30 µM |  | 30 µM |  | 
12 | Cc1cc(O)c(C(=O)/C=C/c2ccc(Cl)cc2)c(-c2ccc(OCc3ccccc3)cc2)c1C(=O)/C=C/c1ccc(Cl)cc1 |  | 30 µM |  | Not Active |  | Not Active | IC50 (MCF7; mcf7): Not Active
13 | Cc1cc(O)c(C(=O)/C=C/c2ccc3ccccc3c2)c(-c2ccccc2)c1C(=O)/C=C/c1ccc2ccccc2c1 | 31.5 µM | 30 µM |  | Not Active |  | Not Active | 
14 | Cc1cc(O)c(C(=O)/C=C/c2ccc(OCc3ccccc3)cc2)c(-c2ccc(Br)cc2)c1C(=O)/C=C/c1ccc(OCc2ccccc2)cc1 | 20 µM | 20 µM |  |  | 25 µM | Not Active | 
15 | Cc1cc(O)c(C(=O)/C=C/c2ccc(Br)cc2)c(-c2ccccc2)c1C(=O)/C=C/c1ccc(Br)cc1 | 10 µM | 10 µM | 33.5 µM |  | 10 µM |  | 
16 | Cc1cc(O)c(C(=O)/C=C/c2cccc3ccccc23)c(-c2ccccc2)c1C(=O)/C=C/c1cccc2ccccc12 | 30 µM |  |  | Not Active |  | Not Active | IC50 (MDA-MB-231 [1]; mda-mb-231): Not Active
17 | Cc1cc(O)c(C(=O)/C=C/c2ccc(F)cc2)c(-c2ccc(OCc3ccccc3)cc2)c1C(=O)/C=C/c1ccc(F)cc1 | 28 µM | 15 µM | 25 µM |  | 30 µM |  | 
18 | Cc1cc(O)c(C(=O)/C=C/c2ccccc2Cl)c(-c2ccc(Cl)cc2)c1C(=O)/C=C/c1ccccc1Cl | 30 µM | 29 µM |  |  | 30 µM | Not Active | 
19 | CC/C(=C(\c1ccccc1)c1ccc(OCCN(C)C)cc1)c1ccccc1 [TAMOXIFEN] | 8.9 µM | 10 µM | 12.5 µM |  | 10 µM |  | 
20 | COc1ccc(/C=C/C(=O)c2c(C)cc(O)c(C(=O)/C=C/c3ccc(OC)cc3)c2-c2ccc(Br)cc2)cc1 |  |  |  | Not Active |  | Not Active | IC50 (MCF7; mcf7): Not Active; IC50 (MDA-MB-231 [1]; mda-mb-231): Not Active
21 | Cc1cc(O)c(C(=O)/C=C/c2ccc(F)cc2)c(-c2ccc(Br)cc2)c1C(=O)/C=C/c1ccc(F)cc1 | 20 µM | 22.3 µM |  |  | 20 µM | Not Active | 
22 | COc1ccc(/C=C/C(=O)c2c(C)cc(O)c(C(=O)/C=C/c3ccc(OC)cc3)c2-c2ccccc2)cc1 |  |  |  | Not Active |  | Not Active | IC50 (MCF7; mcf7): Not Active; IC50 (MDA-MB-231 [1]; mda-mb-231): Not Active
23 | Cc1cc(O)c(C(=O)/C=C/c2ccc3ccccc3c2)c(-c2ccc(Cl)cc2)c1C(=O)/C=C/c1ccc2ccccc2c1 |  |  |  | Not Active |  | Not Active | IC50 (MCF7; mcf7): Not Active; IC50 (MDA-MB-231 [1]; mda-mb-231): Not Active
24 | Cc1cc(O)c(C(=O)/C=C/c2ccc(Cl)cc2)c(-c2ccc(Br)cc2)c1C(=O)/C=C/c1ccc(Cl)cc1 | 20 µM | 15 µM | 32 µM |  | 25 µM |  | 
25 | Cc1cc(O)c(C(=O)/C=C/c2ccc(Cl)cc2)c(-c2ccccc2)c1C(=O)/C=C/c1ccc(Cl)cc1 | 10 µM | 7.9 µM | 30 µM |  | 10 µM |  | 
26 | Cc1cc(O)c(C(=O)/C=C/c2ccccc2)c(-c2ccccc2)c1C(=O)/C=C/c1ccccc1 | 10 µM | 8.5 µM |  | Not Active |  | Not Active | 
27 | Cc1cc(O)c(C(=O)/C=C/c2ccccc2Cl)c(-c2ccccc2)c1C(=O)/C=C/c1ccccc1Cl |  |  |  | Not Active |  | Not Active | IC50 (MCF7; mcf7): Not Active; IC50 (MDA-MB-231 [1]; mda-mb-231): Not Active
28 | Cc1cc(O)c(C(=O)/C=C/c2cccc(Cl)c2)c(-c2ccccc2)c1C(=O)/C=C/c1cccc(Cl)c1 | 20 µM | 4.67 µM | 22 µM |  | 15 µM |  | Activity (MDA-MB-231 [2]): Active; Activity (MDA-MB-231 [3]): Active; Activity (MDA-MB-231 [4]): Active; Activity (MDA-MB-231 [5]): Active; Activity (MDA-MB-231 [6]): Active; Activity (MDA-MB-231 [11]): Active; Activity (MDA-MB-231 [7]): Active; Activity (MDA-MB-231 [8]): Active; Activity (MDA-MB-231 [9]): Active; Activity (MDA-MB-231 [10]): Active
29 | Cc1cc(O)c(C(=O)/C=C/c2cccc3ccccc23)c(-c2ccc(Cl)cc2)c1C(=O)/C=C/c1cccc2ccccc12 | 30 µM | 30 µM |  |  | 30 µM | Not Active | 
30 | COc1ccc(/C=C/C(=O)c2c(C)cc(O)c(C(=O)/C=C/c3ccc(OC)c(OC)c3)c2-c2ccc(OCc3ccccc3)cc2)cc1OC | 30 µM | 22 µM |  |  | 30 µM | Not Active | 
